Compound activity as filed in PubChem.
GPR7 antag: GPR7 receptor antagonists, primary screen, cell-based, fluorescence, single concentration. Neuropeptides B/W receptor type 1 (Homo sapiens), P48145. GPR7-expressing cells, fluorescence antagonist assay. inhibition, % at 4.4 µM. 290,000 compounds, 1.1% hits; in the data active means inhibition above about 16%, passing the limit was not always enough;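 further: cells stimulated with the agonist NPW; 0% = agonist with vehicle and 100% = vehicle without agonist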
CHO parental Ca: ATP-evoked calcium signal inhibitors, parental CHO, primary screen, counter-screen for OX1R antagonist project, cell-based, fluorescence, Fluo-8 calcium dye | parental CHO-K1, ATP-induced calcium, Fluo-8 fluorescence | inhibition, % at 5.6 µM | 330,000 compounds, 0.63% hits | AID 463079, 2010;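 active means inhibition above that plate's mean sample inhibition plus 3 SD, cut at about 26% in these data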;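 further: 0% = ATP-challenged DMSO wells and 100% = DMSO wells without ATP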
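Assay system – parental CHO cells · Reagent – ATP stimulus · Detection – intracellular calcium via Fluo-8 no-wash fluorescent dye · Evaluation – percent inhibition of ATP-evoked calcium rise, normalized to controls · Controls – ATP wells versus no-ATP DMSO wells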
GalR3 antagonist: GalR3 antagonists in HEK293 cells, primary screen, cell-based, fluorescence readout; HEK293 GalR3-CNG cAMP membrane potential fluorescence; galR3 body fused to GalR1 C-terminus; inhibition, % at 3 µM; 360,000 compounds, 0.44% hits;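 active means inhibition above the screen-wide average plus 3 SD, cut at about 13% in these data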;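 further: forskolin and galanin both at EC90 stimulate the cells; cAMP rise reported by CNG channel membrane potential dye signal; 0% = forskolin plus galanin with DMSO and 100% = forskolin alone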
OX1R antag-1: antagonists of human orexin 1 receptor (OX1R); Orexin/Hypocretin receptor type 1 (Homo sapiens), O43613; OX1R-expressing cells, FRET antagonist read-out; inhibition, % at 6.6 µM; 330,000 compounds, 1.8% hits; AID 485270, 2010; in the data active means inhibition mostly above about 38%, no sharp cut-off; inactive means mostly below about 40%;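 further: 0% = agonist challenge alone and 100% = reference antagonist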
Target sequence (O43613 whole entry, looked up): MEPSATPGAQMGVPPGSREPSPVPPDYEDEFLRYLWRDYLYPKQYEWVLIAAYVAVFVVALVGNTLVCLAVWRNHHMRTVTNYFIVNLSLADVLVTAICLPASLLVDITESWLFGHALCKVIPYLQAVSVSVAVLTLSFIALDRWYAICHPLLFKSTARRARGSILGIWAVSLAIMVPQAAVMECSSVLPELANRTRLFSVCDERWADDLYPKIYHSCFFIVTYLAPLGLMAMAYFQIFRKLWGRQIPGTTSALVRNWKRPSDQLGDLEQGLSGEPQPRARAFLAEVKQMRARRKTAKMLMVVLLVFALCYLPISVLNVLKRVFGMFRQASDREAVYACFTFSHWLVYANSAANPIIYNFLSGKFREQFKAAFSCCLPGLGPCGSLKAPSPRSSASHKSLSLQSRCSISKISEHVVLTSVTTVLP
OX1R antag-2: OX1R (HCRTR1) antagonists, primary screen, fluorescence, CHO/OX1R cells, Fluo-8 calcium, orexin A; Orexin/Hypocretin receptor type 1 (Homo sapiens), O43613; Fluo-8 calcium fluorescence; inhibition, % at 5 µM; 330,000 compounds, 0.43% hits; AID 434989, 2010;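 active means inhibition above its plate's threshold, mean inhibition of all tested compounds on the plate plus 3 SD, cut at about 37% in these data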;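 further: 0% = orexin A challenge wells and 100% = SB-334867-A antagonist wells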
Active calls of the source: *. Hits are enriched below; roughly 3.1% of the tested compounds scored in any of these assays.

For Cc1ccc(/C=C2\SC(=S)N(CCC(=O)NNC(=O)c3cccnc3)C2=O)cc1 the results were GPR7 antag -7, CHO parental Ca -7, GalR3 antagonist 3, OX1R antag-1 28 and OX1R antag-2 -7.
For CC1=[N+](C)c2c(ccc3cccnc23)C1(C)C the results were GPR7 antag 28* and GalR3 antagonist 24*.
COc1ccc(N=C2SCC(=O)N2CCc2ccc(OC)c(OC)c2)cc1 was read as GPR7 antag 6, CHO parental Ca -17, GalR3 antagonist 0, OX1R antag-1 15 and OX1R antag-2 -17.
`COc1cc(NC(=O)c2cc(OC)c(OC)c(OC)c2)c2ncccc2c1` gave GalR3 antagonist 1.
COc1ccccc1-c1c(-c2ccc(OCC(=O)NN)cc2O)n[nH]c1C(F)(F)F was read as GPR7 antag -6, CHO parental Ca -24, GalR3 antagonist -1, OX1R antag-1 -1 and OX1R antag-2 -14.
For CCCCN(CC)CCCNC(=O)C1CCN(c2ncnc3c2sc2cccc(F)c23)CC1 the results were GPR7 antag -4, CHO parental Ca -15, GalR3 antagonist -3, OX1R antag-1 62* and OX1R antag-2 -11.
Cc1ccccc1Nc1nc(N)nc(COC(=O)c2ccco2)n1 was read as CHO parental Ca -11, GalR3 antagonist -2, OX1R antag-1 6 and OX1R antag-2 -4.
`CC(=O)c1cccc(NC(=O)CCNS(=O)(=O)c2cccc3nsnc23)c1` gave GPR7 antag 8, CHO parental Ca -14, GalR3 antagonist 4, OX1R antag-1 58* and OX1R antag-2 -20.
`COc1ccc(C2c3sc(=O)[nH]c3SC3C4CCC(C4)C23)cc1` (centres undefined) gave GPR7 antag -15, CHO parental Ca -8, GalR3 antagonist -4, OX1R antag-1 6 and OX1R antag-2 -33.
Screening CN(C)S(=O)(=O)c1cccc2nsnc12 returned GPR7 antag 0, CHO parental Ca -5, GalR3 antagonist -5, OX1R antag-1 35* and OX1R antag-2 -8.
Screening Cc1cc(C(=O)OCC(=O)NC(=O)c2cccn2C)c2ccccc2n1 returned GPR7 antag -20, CHO parental Ca 45*, GalR3 antagonist -4, OX1R antag-1 25 and OX1R antag-2 -13.
COc1ccc(N=CC2=C(Nc3ccc(OC)cc3)c3c(C)nn(-c4ccccn4)c3CC2)cc1 was read as GPR7 antag -2, CHO parental Ca 31*, OX1R antag-1 20 and OX1R antag-2 20.
Screening Cc1ccc([C@@H]2CC=C(C(=O)O)[C@H](c3ccccc3)N2S(=O)(=O)c2ccccc2C)cc1 returned CHO parental Ca -15, GalR3 antagonist -4, OX1R antag-1 54* and OX1R antag-2 33.
O=C(NCc1ccco1)c1ccc(C(=O)NCc2ccco2)cc1 was read as GalR3 antagonist -3.
O=Nc1c(O)n(Cc2ccc(Cl)cc2Cl)c2ccccc12 was read as GPR7 antag -2, CHO parental Ca 87*, GalR3 antagonist 0, OX1R antag-1 16 and OX1R antag-2 24.
Cc1ccc(C(=O)Nc2ccc3ccccc3n2)cc1 was read as GPR7 antag 6, CHO parental Ca -9, GalR3 antagonist -4, OX1R antag-1 21 and OX1R antag-2 -27.
For CN1c2ccccc2C(C)(C)C12C=Cc1cc(O)ccc1O2 (centres undefined) the results were GPR7 antag 11, CHO parental Ca 56*, GalR3 antagonist -10, OX1R antag-1 29 and OX1R antag-2 22.
For COC(=O)[C@@]12C[C@@H](CC(=O)N3CCN(C(=O)C4CC4)CC3)C(=O)N(Cc3ccco3)C1=CCC(C)(C)C2 the results were GalR3 antagonist -8.
Screening CCn1c(Cn2nnc(-c3ccccc3)n2)nnc1SCC(=O)Nc1ccc(N(C)C)cc1 returned GPR7 antag 0, CHO parental Ca -11, GalR3 antagonist -3, OX1R antag-1 14 and OX1R antag-2 -12.
`O=C(NCc1ccccn1)C1CCCN(S(=O)(=O)c2cccc3nsnc23)C1` (centres undefined) gave GPR7 antag 2, CHO parental Ca -4, GalR3 antagonist -3, OX1R antag-1 121* and OX1R antag-2 -21.
`Fc1ccc(CNCc2ccccc2Cl)cc1` gave GPR7 antag 19*, CHO parental Ca 7, GalR3 antagonist -4, OX1R antag-1 8 and OX1R antag-2 -3.
For N#CC(CC(=O)OCc1ccccc1)NC(=O)OCc1ccccc1 (centres undefined) the results were GalR3 antagonist -5.
For COc1cc(CNCC(C)C)cc(Br)c1OCC(=O)Nc1ccccc1 the results were GPR7 antag 18*, CHO parental Ca -21, GalR3 antagonist -6, OX1R antag-1 4 and OX1R antag-2 -15.
`COC(=O)c1ccccc1NC(=O)c1ccc2c(c1)OCCCO2` gave GPR7 antag -13, CHO parental Ca -16, GalR3 antagonist -3, OX1R antag-1 59* and OX1R antag-2 -5.
`O=C(NCC(c1ccco1)N1CCCC1)c1ccc(Cl)c(S(=O)(=O)N2CCc3ccccc32)c1` (centres undefined) gave CHO parental Ca 12, GalR3 antagonist 87*, OX1R antag-1 4 and OX1R antag-2 20.
For CCn1c(Cn2nnc(-c3ccccc3)n2)nnc1SCC(=O)Nc1cccc(C)c1C the results were GPR7 antag 7, CHO parental Ca -15, GalR3 antagonist -2, OX1R antag-1 77* and OX1R antag-2 6.
Screening CCOC(=O)CC1(C)Sc2ccccc2N1S(=O)(=O)c1ccc(C)cc1 (centres undefined) returned GalR3 antagonist -5.
`Cc1cc(C)cc(CC(=O)N2CCC2(C)C(=O)NS(=O)(=O)c2cccc(OC(F)F)c2)c1` (centres undefined) gave GalR3 antagonist 0.
CCOC(=O)Cc1csc(-n2sc3ccccc3c2=O)n1 was read as GPR7 antag 3, CHO parental Ca 32*, GalR3 antagonist -6, OX1R antag-1 16 and OX1R antag-2 18.
For COc1ccc(N2CCN(C(=O)c3cc(N4C(=O)C5C6CCC(C6)C5C4=O)ccc3Cl)CC2)cc1 (centres undefined) the results were GPR7 antag 20*, CHO parental Ca -19, GalR3 antagonist 8, OX1R antag-1 15 and OX1R antag-2 -23.
`C=CCn1c(O)c(N=NC(=O)CNC(=O)c2ccncc2)c2ccccc21` gave GPR7 antag 4, CHO parental Ca -12, GalR3 antagonist -7, OX1R antag-1 67* and OX1R antag-2 -12.
`O=C(Nc1ccc2c(c1)OCCO2)C1CCCN1S(=O)(=O)c1cccc2cccnc12` (centres undefined) gave GPR7 antag -14, CHO parental Ca -9, GalR3 antagonist 3, OX1R antag-1 16 and OX1R antag-2 -18.
